Tests used:
Bacterial urease [1] = molecular target: T1, Bacterial urease (Bacteria, UniProt Q03282+Q03283+Q03284); experiment: (§1) Inhibition of bacterial urease using urea as substrate preincubated for 15 mins followed by substrate addition […]; format: protein-complex assay
T1 sequence (Q03282 whole entry): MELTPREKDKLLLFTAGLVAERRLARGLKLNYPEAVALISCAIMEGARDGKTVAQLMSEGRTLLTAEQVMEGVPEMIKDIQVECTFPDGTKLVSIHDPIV
T1 sequence (Q03283 whole entry): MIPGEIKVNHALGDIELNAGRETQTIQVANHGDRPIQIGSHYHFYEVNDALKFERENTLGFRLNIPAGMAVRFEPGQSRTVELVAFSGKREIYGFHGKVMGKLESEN
T1 sequence (Q03284 whole entry): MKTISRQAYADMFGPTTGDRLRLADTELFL
In short: (§2)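 Compounds preincubated with urease (1 U/well) for 15 min at 30 °C. Urea (100 mM, as added) introduced and incubation continued at 30 °C. Ammonia formed was detected by the Weatherburn phenol-hypochlorite method: alkaline reagent (0.5% w/v NaOH, 0.1% NaOCl) and phenol reagent (1% w/v phenol, 0.005% w/v nitroprusside) were added, then 50 min at 30 °C. Absorbance read at 630 nm on a plate reader.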

Bacterial urease [2] = molecular target: Bacterial urease (Bacteria, UniProt Q03284); experiment: as §1; format: protein-complex assay; in short: as §2
Urease [3] = molecular target: T2, Urease (Canavalia ensiformis, UniProt P07374); experiment: Inhibition of jack bean urease using urea as substrate preincubated for 15 mins followed by substrate addition and measured after 10 mins by ELISA; in short: as §2
T2 sequence (P07374 whole entry): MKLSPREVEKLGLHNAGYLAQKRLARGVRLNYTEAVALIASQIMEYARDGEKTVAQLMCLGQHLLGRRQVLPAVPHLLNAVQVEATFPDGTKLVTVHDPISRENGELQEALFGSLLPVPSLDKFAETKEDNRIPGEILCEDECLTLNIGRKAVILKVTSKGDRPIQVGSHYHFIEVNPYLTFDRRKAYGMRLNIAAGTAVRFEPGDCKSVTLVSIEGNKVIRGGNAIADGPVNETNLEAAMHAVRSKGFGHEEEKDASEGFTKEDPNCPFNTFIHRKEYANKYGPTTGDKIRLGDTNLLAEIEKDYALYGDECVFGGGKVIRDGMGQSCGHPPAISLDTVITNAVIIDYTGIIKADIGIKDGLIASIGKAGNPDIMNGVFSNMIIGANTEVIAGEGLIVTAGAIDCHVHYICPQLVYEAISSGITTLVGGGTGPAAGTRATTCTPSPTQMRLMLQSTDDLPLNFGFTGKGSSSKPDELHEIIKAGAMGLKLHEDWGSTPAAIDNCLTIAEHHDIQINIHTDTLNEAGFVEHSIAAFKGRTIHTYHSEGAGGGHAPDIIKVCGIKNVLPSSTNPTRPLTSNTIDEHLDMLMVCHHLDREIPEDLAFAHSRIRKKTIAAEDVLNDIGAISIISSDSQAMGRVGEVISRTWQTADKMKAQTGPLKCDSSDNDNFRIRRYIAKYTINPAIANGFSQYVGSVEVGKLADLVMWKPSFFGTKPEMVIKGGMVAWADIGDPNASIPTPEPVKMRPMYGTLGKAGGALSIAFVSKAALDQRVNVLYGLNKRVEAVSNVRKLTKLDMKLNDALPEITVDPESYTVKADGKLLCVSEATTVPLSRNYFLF

[4] = molecular target: Bacterial urease (Bacteria) (UniProt Q03282+Q03283+Q03284); experiment: Potency index, ratio of acetohydroxamic acid IC50 to test compound IC50 for bacterial urease; format: protein-complex assay
In short: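 Spectrophotometric urease inhibition assay underlying the IC50s in the ratio, for test compounds and acetohydroxamic acid. Compound pre-incubated with urease (1 U/well) at 30 °C for 15 min. Urea (100 mM) was added and incubation continued at 30 °C. Phenol–nitroprusside and alkaline hypochlorite reagents were added, then 50 min at 30 °C. Ammonia was measured by the Weatherburn method, with absorbance change at 630 nm.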

Urease [5] = molecular target: T2, Urease; experiment: Inhibition of jack bean urease assessed as reduction in ammonia production using urea as substrate after 30 mins by indophenol method; in short: as §2

| SMILES | IC50 (Bacterial urease [1]) | IC50 (Bacterial urease [2]) | other results |
| --- | --- | --- | --- |
| O=[N+]([O-])c1cccc(S(=O)(=O)NN=C(c2ccccc2)c2ccccc2)c1Cl | Not Active | – | – |
| O=S(=O)(N/N=C(\c1ccccc1)c1ccc(O)cc1)c1ccccc1Cl | – | 16.9 µM | – |
| O=S(=O)(NN=C(c1ccccc1)c1ccccc1)c1ccccc1 | Not Active | – | – |
| Cc1ccc([N+](=O)[O-])cc1S(=O)(=O)NN=C(c1ccccc1)c1ccccc1 | – | 69 µM | – |
| Oc1ccc(/C(=N/NC(=S)Nc2cccc(Br)c2)c2ccccc2)cc1 | – | – | IC50 (Urease [3]): 8.7 µM |
| O=[N+]([O-])c1ccc(S(=O)(=O)N/N=C(\c2ccccc2)c2ccc(O)cc2)cc1 | – | 3.9 µM | Ratio IC50 [4]: 10 |
| NS(=O)(=O)c1ccc(CCNC=C2C(=O)NC(=S)NC2=O)cc1 | – | – | IC50 (Urease [5]): 11.5 µM |
| O=S(=O)(N/N=C(\c1ccccc1)c1ccc(O)cc1)c1ccccc1 | – | 16.3 µM | – |
| O=[N+]([O-])c1cccc(S(=O)(=O)NN=C(c2ccccc2)c2ccccc2)c1 | Not Active | – | – |
| O=S(=O)(N/N=C(\c1ccccc1)c1ccc(O)cc1)c1cc(Cl)cc(Cl)c1O | – | 4.97 µM | – |
| O=S(=O)(NN=C(c1ccccc1)c1ccccc1)c1cc(Cl)cc(Cl)c1O | – | 71.6 µM | – |
| O=[N+]([O-])c1ccc(S(=O)(=O)NN=C(c2ccccc2)c2ccccc2)c([N+](=O)[O-])c1 | – | 69 µM | – |
| O=[N+]([O-])c1ccccc1S(=O)(=O)NN=C(c1ccccc1)c1ccccc1 | Not Active | – | – |
| CC(=O)NO [ACETOHYDROXAMIC ACID] | – | 29.2 µM | – |
| CS(=O)(=O)N/N=C(\c1ccccc1)c1ccc(O)cc1 | – | 43.4 µM | – |
| O=S(=O)(NN=C(c1ccccc1)c1ccccc1)c1cc(Cl)c(Cl)cc1Cl | Not Active | – | – |
| O=S(=O)(N/N=C(\c1ccccc1)c1ccc(O)cc1)c1cc(Cl)ccc1Cl | – | 31.2 µM | – |
| O=S(=O)(NN=C(c1ccccc1)c1ccccc1)c1ccccc1Cl | Not Active | – | – |

| SMILES | IC50 (Bacterial urease [1]) | IC50 (Bacterial urease [2]) | other results |
| --- | --- | --- | --- |
| O=S(=O)(N/N=C(\c1ccccc1)c1ccc(O)cc1)c1ccc(Cl)cc1Cl | – | 18 µM | – |
| COc1ccc(S(=O)(=O)NN=C(c2ccccc2)c2ccccc2)c(OC)c1 | Not Active | – | – |
| O=[N+]([O-])c1cc(S(=O)(=O)NN=C(c2ccccc2)c2ccccc2)ccc1Cl | Not Active | – | – |
| O=[N+]([O-])c1ccc(S(=O)(=O)NN=C(c2ccccc2)c2ccccc2)cc1 | Not Active | – | – |
| CC(=O)Nc1ccc(S(=O)(=O)Nc2ccc(Br)cc2)cc1 | – | – | IC50 (Urease [3]): 62.4 µM |
| O=S(=O)(NN=C(c1ccccc1)c1ccccc1)c1ccc(Cl)cc1 | – | 66.1 µM | – |
| O=S(=O)(NN=C(c1ccccc1)c1ccccc1)c1ccc2ccccc2c1 | Not Active | – | – |
| O=S(=O)(NN=C(c1ccccc1)c1ccccc1)c1ccc(Cl)cc1Cl | Not Active | – | – |
| CCCCS(=O)(=O)NN=C(c1ccccc1)c1ccccc1 | Not Active | – | – |
| O=[N+]([O-])c1ccc(NC(=S)N/N=C(\c2ccccc2)c2ccc(O)cc2)cc1 | – | – | IC50 (Urease [3]): 26.1 µM |
| CN(C)c1cccc2c(S(=O)(=O)NN=C(c3ccccc3)c3ccccc3)cccc12 | – | 72.2 µM | – |
| Cc1cc(S(=O)(=O)NN=C(c2ccccc2)c2ccccc2)c(C)cc1Cl | Not Active | – | – |
| COc1ccc(S(=O)(=O)N/N=C(\c2ccccc2)c2ccc(O)cc2)cc1 | – | 14.5 µM | – |
| CN(C)c1cccc2c(S(=O)(=O)N/N=C(\c3ccccc3)c3ccc(O)cc3)cccc12 | – | 5.7 µM | – |
| O=S(=O)(CCCl)N/N=C(\c1ccccc1)c1ccc(O)cc1 | – | 55 µM | – |
| O=[N+]([O-])c1cccc(S(=O)(=O)N/N=C(\c2ccccc2)c2ccc(O)cc2)c1 | – | 13.7 µM | – |
| O=S(=O)(N/N=C(\c1ccccc1)c1ccc(O)cc1)c1cc(Cl)c(Cl)cc1Cl | – | 57.9 µM | – |
| COc1ccc(S(=O)(=O)NN=C(c2ccccc2)c2ccccc2)cc1 | Not Active | – | – |
